# Bioassay records as filed in PubChem BioAssay.
# UCH37 inh: inhibitors of human UCH37 deubiquitinase, primary screen, biochemical, Ub-AMC cleavage, fluorescence | Ubiquitin carboxyl-terminal hydrolase isozyme L5 (Homo sapiens), Q9Y5K5 | purified proteasome/UCH37 | inhibition, % (no concentration beside the values) | hit rate 0.33% among 330,000 | AID 588478, 2011;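 active means mean inhibition over replicate wells above about 20%, limit read from the data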
# Target sequence (Q9Y5K5 whole entry, looked up): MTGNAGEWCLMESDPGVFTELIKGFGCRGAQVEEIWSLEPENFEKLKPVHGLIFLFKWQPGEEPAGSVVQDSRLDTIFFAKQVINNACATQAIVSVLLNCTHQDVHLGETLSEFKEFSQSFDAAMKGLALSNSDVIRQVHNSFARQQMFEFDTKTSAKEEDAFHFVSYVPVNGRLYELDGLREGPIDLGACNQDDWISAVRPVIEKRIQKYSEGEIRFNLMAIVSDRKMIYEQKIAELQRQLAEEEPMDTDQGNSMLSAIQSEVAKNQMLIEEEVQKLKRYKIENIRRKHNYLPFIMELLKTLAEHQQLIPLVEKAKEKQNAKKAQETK
#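 Reagent: Ub-AMC substrate; assay system: Proteasome-associated human UCH37 deubiquitinase; controls: no-proteasome and no-compound wells; read-out: % inhibition of Ub-AMC cleavage fluorescence; timing: 30 min preincubation with enzyme, 25 min cleavage at room temperature; signal: AMC fluorescence from Ub-AMC cleavage, excitation 355 nm, emission 460 nm; buffer or medium: Tris-HCl pH 7.4 plus ovalbumin, ATP-MgCl2, DTT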
# Fh CTSL1 inh: Fasciola hepatica cathepsin L1 inhibitors, primary screen, counter-screen for PFM18AAP inhibitor project, biochemical, QFRET, fluorogenic peptide substrate. inhibition, % at 5.96 µM. recombinant F. hepatica cathepsin L1, Z-Leu-Arg-MCA fluorescence. AID 1906, 2009. hit rate 0.49% among 300,000;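 active means inhibition above the mean of all tested compounds plus 3 SD, set per screening campaign, cut at about 17% in these data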
# CHOP inh: inhibitors of CHOP promoter induction, primary screen, cell-based, unfolded protein response, luciferase reporter; CHO-K1 CHOP-promoter luciferase, tunicamycin-induced, 15-18 h; inhibition, % at 10 µM; hit rate 3.8% among 220,000;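 active means compounds that reduced the stress-induced luciferase reporter signal by more than about 70% of percent inhibition, limit read from the data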
# CHOP UPR activ: activators of apoptotic CHOP UPR arm, primary screen, cell-based, CHO-CHOP luciferase reporter, luminescence, uHTS; UPR activation; percent of tunicamycin response over DMSO baseline; hit rate 0.34% among 330,000; activation, % at 10 µM;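 active means at 10 µM dose, activation of 40% or more, normalized to positive control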
#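 System: CHO-CHOP luciferase reporter cell line | Buffer or medium: F12 medium containing 10% fetal bovine serum | Doses: One dose, 10 µM in 0.5% DMSO | Times: 6 h compound exposure at 37 °C after overnight seeding | Signal: Luciferase luminescence | Read-out: % activation vs tunicamycin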
# UPR XBP1 act: activators of adaptive XBP1 UPR arm, primary screen, cell-based, CHO-XBP1 luciferase reporter, luminescence, uHTS; IRE1-XBP1 UPR activation; percent of tunicamycin response, DMSO as zero; activation, % at 20 µM; hit rate 0.33% among 330,000;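 active means versus positive control, 20 µM dose yields 30% or more activation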
#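 Material: CHO-XBP1 cells stably carrying IRE1-XBP1-driven luciferase reporter / Amount: 1000 cells per well / Compound: 20 µM, 1% DMSO / Times: 6 h treatment, 37 °C / Detection: luciferase luminescence / Measure: % activation of reporter signal versus tunicamycin and DMSO controls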
# CHOP confirm: retest of CHOP induction inhibitors, confirmation, cell-based | shares compounds with CHOP inh | CHO-CHOP promoter luciferase reporter, tunicamycin-induced, luminescence | inhibition, % at 10 µM | hit rate 45% among 2,100 | AID 504437, 2011;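 active means mean of three repeat readings of reporter signal inhibition above a set limit, cut at about 70% in these data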
# Numbers stand for hits; 0 = inactive; - = no result given. Shown is part of a subset that was picked to be rich in hits.
SMILES,UCH37 inh,Fh CTSL1 inh,CHOP inh,CHOP UPR activ,UPR XBP1 act,CHOP confirm
COc1ccc(Cn2c(C)c(C)c(C#N)c2NC(=O)Nc2ccc(Cl)cc2)cc1,0,0,105.8,0,0,102.9
O=C(Nc1ccc(Cl)cc1)Nc1nc(-c2ccccc2O)cs1,0,0,104,0,0,0
Cc1nc2ccc(Cl)cc2nc(C)c1=NO,0,-,-,-,-,-
COc1cc([C@@H]2c3cc4c(cc3[C@@H](O)[C@@H](CO)[C@@H]2CO)OCO4)cc(OC)c1O[Si](C)(C)C(C)(C)C,-,0,100.2,0,0,117.1
CN(CCc1ccccn1)C1CCCN(S(=O)(=O)c2ccccc2)C1 (stereo unspecified),0,0,-,0,0,-
CC(C)Oc1ccccc1C=NNC(=O)C1CCCC1,0,-,-,-,-,-
CCCc1nc(SCC(=O)N2CCCc3ccccc32)c2c(=O)n(C)c(=O)n(C)c2n1,0,0,0,0,0,-
CC1=C(C)CS(=O)N(S(=O)(=O)c2ccc(Cl)cc2)C1 (stereo unspecified),-,0,-,0,0,0
Cc1ccccc1CS(=O)(=O)c1nnc([C@H](CC(C)C)NC(=O)OC(C)(C)C)o1,0,82.2,107.5,0,0,122.8
Cc1c(CN2CCC(CO)(CCOc3ccccc3)CC2)[nH]c2c(Cl)cccc12,0,0,105,0,0,71
CC(=O)O[C@@H]1[C@@H](O)[C@@H](O)[C@H](Oc2c(-c3ccc(O)cc3)oc3c(CC=C(C)C)c(O)cc(O)c3c2=O)O[C@H]1C,0,0,-,0,0,-
Cn1c(=O)c(=O)n(C)c2cc(S(=O)(=O)N3CCC(Cc4ccccc4)CC3)ccc21,0,0,0,0,0,-
CCCn1c(=O)c(C(=O)NNS(=O)(=O)c2ccc(Cl)cc2)c(O)c2ccccc21,0,0,106.9,0,0,0
O=S(=O)(/N=C(/Sc1ccccc1)c1ccccc1)c1ccccc1,-,0,111.8,0,0,0
Cc1ccc(NC(=O)Nc2nnc(-c3ccncc3)s2)cc1C,0,0,104,0,0,0
CS(=O)c1nc(-c2ccc(Br)cc2)cc(-c2ccccc2)c1C#N (stereo unspecified),0,0,-,162,0,0
CON=C(Cn1ncc(N2CCOCC2)c(Br)c1=O)c1ccc(Cl)cc1,0,-,-,-,-,-
COc1ccc(/C=N/n2c(=O)[nH]c3c([nH]c4ccc(C)cc43)c2=O)cc1CN1CCOCC1,-,-,0,-,-,-
CCCCCCCCCCCCCCCC[n+]1cccc2ccccc21,88,0,106,0,0,120
O=c1c(Cl)c(Cl)cnn1Cc1nnc(-c2ccccc2Br)o1,0,-,104,0,0,122
COc1ccc(Cl)cc1NC(=O)CC(C)=NNC(=O)CCc1ccccc1,0,-,-,-,-,-
CC(C)C(=O)NN=Cc1ccc(OCc2ccccc2)cc1,0,-,-,-,-,-
O=C(NNC(=O)c1cc2cc3ccccc3nc2s1)c1cccc(Cl)c1,0,0,0,0,0,-
Cc1nc(NC(=O)CSc2nc3cccnc3n2Cc2ccccc2)sc1C,0,0,104,0,0,91
CC(=NNC(=O)C(=O)Nc1c(C)n(C)n(-c2ccccc2)c1=O)c1ccc(Cl)s1,0,-,-,-,-,-
SMILES,UCH37 inh,Fh CTSL1 inh,CHOP inh,CHOP UPR activ,UPR XBP1 act,CHOP confirm
CCNC(=S)NN=C(C)c1ccco1,0,-,-,-,-,-
Cc1nn(-c2ccccc2)c(Cl)c1C=NNc1nc2ccccc2[nH]1,0,-,-,-,-,-
CCSc1nnc(-c2cnn(-c3ccccc3)c2-n2cccc2)n1C,0,0,0,0,0,-
O=C(Nc1sc2c(c1C(=O)O)CCCCC2)c1cccnc1,0,0,-,0,0,-
CC(=NNC(=O)COc1ccc(C(C)(C)C)cc1)c1ccc(N2CCOCC2)cc1,0,-,-,-,-,-
Cc1nn(C)c(C)c1S(=O)(=O)N(CC(=O)Nc1ccc2c(c1)OCO2)c1ccc(C(C)C)cc1,0,0,0,0,0,-
CN(C(=O)CCl)C1CCCc2ccccc21 (stereo unspecified),0,-,106,-,-,80
Cc1cc2c3c(c1)C(C)(c1ccccc1)CC(C)(C)N3C(=O)C21C(C#N)=C(N)OC2=C1C(=O)CC(C)(C)C2 (stereo unspecified),0,0,107.2,0,0,97.2
CCOC(=O)C1=C(N)c2ccccc2CC1C(C)C (stereo unspecified),0,0,100,0,0,0
Cc1ccc(NC(=O)c2cc(NC(=O)c3ccco3)ccc2N2CCCCC2)cc1,0,0,100,0,0,88
Cc1nonc1NC(=O)CSc1nc(C23CC4CC(CC(C4)C2)C3)nc2ccccc12,0,0,100,0,0,0
CCOc1ccccc1CNC(=O)C1CCN(c2nn3c(=O)cc(C)nc3s2)CC1,0,0,-,0,0,-
COc1ccc(NS(=O)(=O)c2ccc(N3CCOCC3)c(NC(=O)c3ccc(F)cc3)c2)cc1,0,0,0,0,0,-
NC(=S)NN=Cc1coc2ccc(O)cc2c1=O,0,-,-,-,-,-
Cc1ccc(O)c(-c2cc(C(=O)Nc3ccc(S(=O)(=O)N4CC(C)OC(C)C4)cc3)[nH]n2)c1 (stereo unspecified),0,0,98.5,0,0,0
COc1ccc(N2CCN(Cc3cc(=O)oc4cc(C)c(Cl)cc34)CC2)cc1,0,0,96,0,0,0
CCOc1cc(N2CCOCC2)c(OCC)cc1NC(=O)c1cc(-c2ccco2)nc2ccccc12,0,0,105,0,0,0
O=C1c2ccccc2NC(c2c(Cl)cccc2Cl)N1Cc1ccccc1 (stereo unspecified),0,0,0,0,0,-
Cc1ccc(NC(=O)CCC(=O)NN=Cc2ccc(O)cc2O)cc1,0,-,-,-,-,-
CN1CCN(c2ccc([N+](=O)[O-])cc2C(=O)c2ccc(Br)cc2)CC1,0,0,0,0,0,-
CC(C)(C)c1ccc(O)c(O)c1,-,-,-,0,0,-
O=C(Nc1nnc(CC2=CCCCC2)s1)Nc1ccccc1F,0,0,97.7,0,0,0
C=CCn1c(CNc2ccc(C)cc2)nnc1SCC(=O)NN=Cc1ccc(O)cc1,0,-,-,-,-,-
O/N=C(\c1ccc(Cl)cc1Cl)c1ncc(C(F)(F)F)cc1Cl,-,0,107,0,0,111
O=C(NC1CCCCC1)N1CCN(C2CCCCC2)CC1,0,0,0,0,0,-
SMILES,UCH37 inh,Fh CTSL1 inh,CHOP inh,CHOP UPR activ,UPR XBP1 act,CHOP confirm
Cc1ccc(NC(=O)NC(=O)CN2C(=O)NC3(CCCCCCC3)C2=O)c(C)c1,0,0,105,0,0,91
Cc1ccc(Sc2ccc(NC(=O)c3ccc(S(C)(=O)=O)cc3Cl)cc2)cc1,0,0,98,0,0,0
O=C(Cn1nnc(N2CCCC2)n1)NN=Cc1ccc(Cl)cc1,0,-,-,-,-,-
Cc1cc(N/N=C/c2ccc(O)cc2O)nc(-c2ccccc2O)n1,-,0,101.2,-,-,0
CCOc1cc(C2c3c(oc4ccccc4c3=O)C(=O)N2c2nccs2)ccc1O (stereo unspecified),-,0,104.2,0,0,0
COC(=O)c1c(NC(=S)NN2CCOCC2)sc2c1CCCC2,0,0,0,0,0,-
O=C(c1ccc(Cl)cc1)N1CCC(O)(CSc2ccc(Cl)cc2Cl)CC1,0,0,109,0,0,87
